Results as given in PubChem BioAssay.
Active and inactive are the calls of the source.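 Rule for the calls, unless noted: active = viability at or below 10% of carrier control in both of two separate runs; inconclusive = viability at or below 10% in only one of the two runs; inactive = the rest.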 Peptide text beside a SMILES is read from it. * marks the point of attachment. Boc = CC(C)(C)OC(=O)*

Columns and labels:
[1] = reduced viability of SK-BR-3 breast cancer cells – cell-based, 24 h, human, pilot screen (AID 572); conditions: SK-BR-3 viability, CellTiter-Glo luminescence, at 10 µM, stronger effect = lower value;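 note: compound exposure lasted between 18 and 24 h rather than exactly 24 h; 100% = carrier-treated control wells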
[2] = HUVEC growth inhibition – cell-based, human, primary screen (AID 575;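 active = viability at or below 30% in both replicate assays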;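 note: 100% = median of untreated cell wells with 0.1% DMSO on each plate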); conditions: HUVEC proliferation, CellTiter-Glo luminescence, 72 h; at 10 µM; stronger effect = lower value
Summary of the method: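 system = HUVEC primary cells | amount = 1250 cells/well | buffer or medium = supplemented EBM, 2% fetal bovine serum | dosing = single-point 10 µM, DMSO 0.1% final | times = 72 h compound incubation | detection = CTG luminescence | read-out = % viability relative to median vehicle-well signal on each plate | control set = vehicle and MePR control wells | format = collagen-coated 384-well format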

[3] = H69AR cell proliferation blockers – human, duplicate replicates, primary screen (AID 580;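 active = viability at or under a set limit in both replicates, limit being median viability minus 3 SD, cut at about 48% in these data, passing the limit was not always enough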;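 note: 100% = mean luminescence of untreated wells and 0% = no signal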); conditions: H69AR lung tumor cells viability, ATP luminescence, 72 h; at 10 µM; stronger effect = lower value
[4] = MRP1 drug-resistance reversers in H69AR cells – cell-based, doxorubicin co-treatment, pilot screen (AID 601;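 active = viability loss from added drug above about 55%, and viability with drug at most 40%, in both replicates, limit read from the data, passing the limit was not always enough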); conditions: CellTiter-Glo, 72 h, at 10 µM; for differential viability (reversal): stronger effect = higher value
[5] = yeast transport mutant growth inhibition pilot in 384-well plates, post-Golgi transport modulator project (AID 636; in the data active = inhibition above about 31%); conditions: absorbance 615 nm, about 18 h, stronger effect = higher value
[6] = growth suppression of yeast trafficking mutant, preliminary HTS, modulators of trafficking downstream of Golgi apparatus project, 1536-format plate, OD 615 nm (AID 637; in the data active = inhibition above about 30%); conditions: yeast transport mutant growth, absorbance 615 nm, 18 h; stronger effect = higher value
[7] = H69AR cells + 2 uM doxorubicin, measured here: viability with 2 uM doxorubicin, stronger effect = lower value
[8] = H69AR cells, compound alone cytotoxicity

Row | Structure (SMILES) | viability [1] | viability [2] | viability [3] | differential viability (reversal) ([4]; H69AR cells + 2 uM doxorubicin) | viability [4, 7] | viability [4, 8] | inhibition [5] | inhibition [6]
1 | CCn1cnc2sc(C(=O)Nc3ccc4c(c3)OCO4)c(C)c2c1=O | 107% (inactive) | 96.2% (inactive) | 94% (inactive) | 11% (inactive) | 83% | 94% | -8% (inactive) | -5.27% (inactive)
2 | O=S(=O)(c1ccc2c(c1)OCCO2)N1CCN(Cc2ccc3c(c2)OCO3)CC1 | 112% (inactive) | 105% (inactive) | 88.4% (inactive) | -6.71% (inactive) | 95.1% | 88.4% | -3.24% (inactive) | 1.09% (inactive)
3 | COc1ccc(S(=O)(=O)N2CCCC(C(=O)NCc3ccccn3)C2)cc1 (centres undefined) | 146% (inactive) | 96.8% (inactive) | 95.5% (inactive) | 3.92% (inactive) | 91.6% | 95.5% | -1.43% (inactive) | -0.66% (inactive)
4 | C#CCN(C)Cc1ccccc1 | 96% (inactive) | 94.3% (inactive) | 93.8% (inactive) | -6.42% (inactive) | 100% | 93.8% | 0.26% (inactive) | -1.17% (inactive)
5 | Nn1c(SCC(=O)Nc2ccc(S(=O)(=O)N3CCCC3)cc2)nnc1C(F)(F)F | 110% (inactive) | 89.7% (inactive) | 90.8% (inactive) | -6.72% (inactive) | 97.6% | 90.8% | 0% (inactive) | 3.11% (inactive)
6 | CC(c1ccco1)N(Cc1ccco1)C(=O)Nc1ccccc1 (centres undefined) | 108% (inactive) | 76.3% (inactive) | 91.2% (inactive) | 23.7% (inactive) | 67.6% | 91.2% | 1.69% (inactive) | 6.72% (inactive)
7 | CC1(C)CC(=O)C2=C(C1)N(CC1CCCO1)C(=O)C2(O)C(F)(F)F (centres undefined) | 98% (inactive) | 97.5% (inactive) | 101% (inactive) | 3.08% (inactive) | 97.7% | 101% | -5.95% (inactive) | -6.36% (inactive)
8 | O=C(Cc1cccs1)N(c1ccccc1)C1C=CS(=O)(=O)C1 (centres undefined) | 118% (inactive) | 107% (inactive) | 106% (inactive) | 28.9% (inactive) | 76.7% | 106% | -3.07% (inactive) | -1.64% (inactive)
9 | O=C(CSc1nnc(COc2ccc(Cl)cc2)o1)OC1CCCCC1 | 106% (inactive) | 95.5% (inactive) | 102% (inactive) | 6.06% (inactive) | 95.9% | 102% | 4.66% (inactive) | -3.87% (inactive)
10 | CC(CCc1ccccc1)NCC(O)c1ccc(O)c(C(N)=O)c1 (centres undefined) | 94% (inactive) | 104% (inactive) | 93.8% (inactive) | 1.8% (inactive) | 92% | 93.8% | 1.17% (inactive) | -3.17% (inactive)
11 | COc1ccccc1CNC(=O)Nc1cccs1 | 126% (inactive) | 63.8% (inactive) | 72.1% (inactive) | 5.65% (inactive) | 66.5% | 72.1% | -0.78% (inactive) | 4.1% (inactive)
12 | CN(C)CCC=C1c2ccccc2CCc2ccccc21 | 95% (inactive) | 60.6% (inactive) | 82.3% (inactive) | 8.06% (inactive) | 74.3% | 82.3% | -3.12% (inactive) | -1.67% (inactive)
13 | CC(=O)Nc1nc(C)c(-c2csc(Nc3ccc(O)cc3)n2)s1 | 114% (inactive) | 19.7% (active) | 13.3% (active) | -5.39% (inactive) | 18.6% | 13.3% | -3.95% (inactive) | -6.13% (inactive)
14 | Brc1ccc2[nH]c3nc(SCCN4CCOCC4)nnc3c2c1 | 100% (inactive) | 89.8% (inactive) | 87% (inactive) | 10.9% (inactive) | 76.2% | 87% | 2.21% (inactive) | 11.6% (inactive)
15 | CCN(CC)C(=O)CSC1=C(C#N)C(c2ccco2)C(C(=O)OCCOC)=C(C)N1 (centres undefined) | 116% (inactive) | 101% (inactive) | 78% (inactive) | 6.37% (inactive) | 71.6% | 78% | -6.16% (inactive) | 2.58% (inactive)
16 | CC(NCCc1ccc(O)cc1)C(O)c1ccc(O)cc1 (centres undefined) | 99% (inactive) | 101% (inactive) | 99.4% (inactive) | 7.11% (inactive) | 92.3% | 99.4% | -2.73% (inactive) | 0.67% (inactive)
17 | Cc1ccc(NC2=NCC(=O)N2c2ccc3c(c2)OCCO3)c(C)c1 | 84% (inactive) | 95.7% (inactive) | 99.4% (inactive) | 0.67% (inactive) | 98.7% | 99.4% | -6.16% (inactive) | -2.9% (inactive)

Row | Structure (SMILES) | viability [1] | viability [2] | viability [3] | differential viability (reversal) ([4]; H69AR cells + 2 uM doxorubicin) | viability [4, 7] | viability [4, 8] | inhibition [5] | inhibition [6]
18 | CN1[C@@H]2CC(OC(=O)[C@H](CO)c3ccccc3)C[C@H]1[C@@H]1O[C@@H]12 (some centres undefined) | 104% (inactive) | 96.7% (inactive) | 102% (inactive) | 6.26% (inactive) | 95.3% | 102% | -2.08% (inactive) | -2.83% (inactive)
19 | O=C(Nc1ccc(N2CCOCC2)cc1)Nc1ccc2nc(-c3ccco3)c(-c3ccco3)nc2c1 | 71.5% (inactive) | 16.6% (active) | 13.5% (active) | -8.11% (inactive) | 21.6% | 13.5% | -7.73% (inactive) | -1.45% (inactive)
20 | CC(C)CC(NC(=O)OC(C)(C)C)C(=O)NC(C(=O)N1CCCC1C(N)=O)C(C)C (stereo not drawn) (Boc-Leu-Val-Pro-NH2; configuration not given here) | 103% (inactive) | 101% (inactive) | 111% (inactive) | 17.5% (inactive) | 93.8% | 111% | 0.78% (inactive) | -4.1% (inactive)
21 | CCC(CC)C1C(C#N)=C(N)Oc2n[nH]c(C)c21 (centres undefined) | 85% (inactive) | 91.9% (inactive) | 24.9% (active) | -44.6% (inactive) | 69.6% | 24.9% | -6.22% (inactive) | -0.18% (inactive)
22 | CC(C)(C)NC(=O)C(Cc1ccccc1)NS(=O)(=O)c1cccc2nsnc12 (centres undefined) | 87% (inactive) | 105% (inactive) | 87.8% (inactive) | -7.5% (inactive) | 95.3% | 87.8% | -9.86% (inactive) | -1.09% (inactive)
23 | O=C1CCc2cc(OCCCCc3nnnn3C3CCCCC3)ccc2N1 | 98% (inactive) | 78.6% (inactive) | 101% (inactive) | 13% (inactive) | 88.2% | 101% | 1.82% (inactive) | -4% (inactive)
24 | O=S(=O)(NCC1CCCO1)c1ccc2c(c1)OCCO2 (centres undefined) | 128% (inactive) | 98% (inactive) | 97.6% (inactive) | 0.805% (inactive) | 96.8% | 97.6% | 0.41% (inactive) | -5.48% (inactive)
25 | O=c1c(O)c(-c2ccc(O)cc2O)oc2cc(O)cc(O)c12 | 94% (inactive) | 97.5% (inactive) | 97.4% (inactive) | -2.28% (inactive) | 99.6% | 97.4% | -3.77% (inactive) | -1.33% (inactive)
26 | Cc1cc(C)cc(OCC(=O)NC2=NCCS2)c1 | 100% (inactive) | 87.5% (inactive) | 96.1% (inactive) | 2.82% (inactive) | 93.3% | 96.1% | 0.39% (inactive) | 1.48% (inactive)
27 | Cn1cnnc1Sc1nc2c(c(=O)n(C)c(=O)n2C)n1Cc1ccccc1Cl | 72% (inactive) | 98.5% (inactive) | 90.3% (inactive) | -2.15% (inactive) | 92.4% | 90.3% | -3.7% (inactive) | 0.91% (inactive)
28 | COC(=O)[C@H](C)NC(=O)Nc1cccc(C(F)(F)F)c1 | 145% (inactive) | 97.2% (inactive) | 89.9% (inactive) | -5.75% (inactive) | 95.7% | 89.9% | -0.96% (inactive) | 30% (active)
29 | O=C(Cc1nc2ccccc2s1)c1ccc(O)cc1O | 100% (inactive) | 87.3% (inactive) | 90.8% (inactive) | 4.72% (inactive) | 86% | 90.8% | -4.53% (inactive) | -0.18% (inactive)
30 | Cc1ccc(S(=O)(=O)N2CCN(C(=O)CSC3CCCC3)CC2)c(C)c1 | 74% (inactive) | 87.4% (inactive) | 81.6% (inactive) | -7.29% (inactive) | 88.8% | 81.6% | -9.59% (inactive) | -5.32% (inactive)
31 | C=CCn1c(SCC(=O)Nc2ccccc2OC)nnc1-c1ccccn1 | 84% (inactive) | 92.4% (inactive) | 27.6% (active) | -38.3% (inactive) | 65.9% | 27.6% | -3.78% (inactive) | -4.36% (inactive)
32 | O=C1CCCN1Cc1ncnn1-c1ccccc1 | 89% (inactive) | 108% (inactive) | 112% (inactive) | 14.7% (inactive) | 97.1% | 112% | 0.27% (inactive) | -6.55% (inactive)
33 | COc1ccc(C2C3=C(CCCC3=O)Nc3nc(SCc4ccccc4)nn32)cc1OC (centres undefined) | 101% (inactive) | 121% (inactive) | 74.9% (inactive) | -21% (inactive) | 96% | 74.9% | -4.46% (inactive) | 0.36% (inactive)
